Assay results from the EternaBench riboswitch data.

Tested on: MS2 coat protein
Assay: apparent Kd, MS2 coat protein; higher = weaker binding; RNA-MaP array; FMN 200 µM where present
Summary of the method: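 Two titrations, one without ligand and one with constant ligand, were run with SNAP-549-labelled MS2 coat protein from 0.7 or 1.5 nM, doubling to 3 µM. The targets were designs transcribed by stalled E. coli RNA polymerase on Illumina sequencing-chip clusters, in 100 mM Tris-HCl pH 7.5, 80 mM KCl, 4 mM MgCl2, BSA, DTT, yeast tRNA and Tween-20. The apparent Kd is the median of filtered per-cluster binding-curve fits, with green signal normalised to red-channel RNA signal and control-cluster median Fmax.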

[1] = designed as: OFF switch for flavin mononucleotide, no ligand
[2] = ligand present: flavin mononucleotide, designed as: OFF switch for flavin mononucleotide
[3] = designed as: ON switch for flavin mononucleotide, no ligand
[4] = ligand present: flavin mononucleotide, designed as: ON switch for flavin mononucleotide

Row | Sequence | apparent Kd [1] [nM] | apparent Kd [2] [nM] | apparent Kd [3] [nM] | apparent Kd [4] [nM]
1 | AUUUAUGUUGAGGAUAUGCUAAAAUGUAUAGUUGCAGAAGGCGACACAUGAGGAUCACCCAUGUUCAUGGAAUU | 37 | 43.7 |  | 
2 | AGUGUCAUCGAGAAGGCCUCAACAUGAGGAUCACCCAUGUUGCAAAAUGGGAGGAUAUCGAAAAAACAGCUACGUUUCGUAGCA |  |  | 22.6 | 5.17
3 | UAAAUUAACAAGAAGGCUAACAUGAGGAUCACCCAUGUUGUACAUGGAUAUAGAGGAUAUUGCUAAUAAUUAUUUAUCAUAAUU | 24.4 | 20.1 |  | 
4 | GUGUAGUCAGGAUAUACAUAGGAAGAGAAGAGAAGAGAAGGACAUGAGGAUCACCCAUGUAGAAGGGACAGUGU | 46.7 | 40.9 |  | 
5 | CUAUACAUAUCAGGAUAUCAUCGCGUGGAUUAACCCUGUGAUUACAUGAGGAUCACCCAUGUGCUUGAGAAGGGAUUACUAUUU | 33.7 | 152 |  | 
6 | CUUUCGUGAGGAUAUGUGGCUUCGAUCGUGAGAUCGAGGAAACAGAAGGCACAUGAGGAUCACCCAUGUUCCUC | 35.9 | 421 |  | 
7 | UUUGUAAUGUCAGGAUAUAUAAUAAGUCAUACAGUAGAAGGGAUAAUUAUACUCAUGUACAUGAGGAUCACCCAUGUUAAAUAU |  |  | 80.1 | 45.6
8 | GUACUGCCCACAGAUAACUUAGCCAGAAGGGUCUACAUGAGGAUCACCCAUGUGGUCCAAAGUGGACAGGAUAUGGAAACGGUU | 68.4 | 40.9 |  | 
9 | AGGAUGUUAGGAUAUCGGAGAUGCGGGAGGAGGUGGAGGUACGAGAAGGAACAUGAGGAUCACCCAUGUGGAAG | 20.3 | 19.9 |  | 
10 | UAUAUAAUUAAGAGCUGGAAAACAACAUGAGGAUCACCCAUGUAGGAUAUCAGCACGAUAAGUGCUGAGAAGGACUACCAGCUC | 14 | 16.8 |  | 
11 | AGUCGGAGCAGAGGAUAUUACAUGAGGAUCACCCAUGUAUUAAAUGGAAGCUGGAAACAGCAAUGUAAGAAGGCUGCUCCGACA | 62.4 | 284 |  | 
12 | UUGUUGUGAGUAAGGAUAUGAUGCAGGAAACUGCGUCAGAAGGUACAUGAGGAUCACCCAUGUUAAUUUUGUUU | 16.8 | 23.5 |  | 
13 | GCACUGACAGGAUAUACAUGAGGAUCACCCAUGUGACCCUUAGAGUACUCGCGUACUCGUAGAAGGGUCUGUGC | 36 | 105 |  | 
14 | GCGAUGAUCGAGAAGGCCACUACAUGAGGAUCACCCAUGUCGUGGUGUAUUGGAGGAUAUCGAUUGGCGCCUUAUGAGGACAUG | 5.49 | 8.22 |  | 
15 | GUCGGAUGUAUAGGAUAUCGACUGGAAUACAGUCGAGAAGGAUACAUGAGGAUCACCCAUGUAAUAAUAAUAAUAAUAACCGAC | 12.5 | 24 |  | 
16 | UCAUCAACGGGCGGGUCGGUUGGACAUGAGGAUCACCCAUGUAGAAGGACCGGUGGACUCCGGCGGUAGGAUAUACAUAUGGUG | 29.2 | 36.7 |  | 
17 | GGGCCGGUGGAGAAGGAGCUUACGAAACGUAGGCUAGGAUAUCCACAUGAGGAUCACCCAUGUGGGAAUAUCUGAUUUUCGCAG | 4 | 5.26 |  | 
18 | CACGGGUCAGGAUAUUGUUAGUUUAGUUGUUUGUAUUAGUUCGAGAAGGGACAUGAGGAUCACCCAUGUGGUCA | 285 | 269 |  | 
19 | ACCUUACUGGUCAGGAUAUACAGUCUUGGGUGGGUGUAGAAGGGACAUGAGGAUCACCCAUGUAGGUUGCAGCA | 129 | 126 |  | 
20 | UUAUUAUAUGUAGGAUAUGCAUAUUAUUAUUGUGCAGAAGGACAUGAGGAUCACCCAUGUAUAUUAUUAGUAUAUAUUAUAUAU | 18.5 | 19.2 |  | 
21 | AGUUAAUAUCGAGGAUAUCCUCAUCUACAUGAGGAUCACCCAUGUAAACAUGGAGAAGGCGAUAUUAACAGCAUGUUACAUGCA |  |  | 259 | 14.9
22 | AGUUAAUAUCGAGGAUAUGUCUAGACACAUGAGGAUCACCCAUGUAUGUGUAUAGAAGGCAAAAUUAACAGCAUGUUACAUGCA |  |  | 30.6 | 24.9
23 | UGAUACCAAGGAUAUACAUGAGGAUCACCCAUGUCGGACCGAUGUGUCUCCUCCUGCUGUAGAAGGUGGAAAAU | 39.9 | 55.6 |  | 
24 | UAAGUAUGUUGAGGAUAUUAUGUUUGGUGAGAUGACAUGAGGAUCACCCAUGUGUUAUCAGUUCUUAAGAAGGCAACAUACUUA |  |  | 25.7 | 17.8
25 | ACAUGAGGAUCACCCAUGUAUUUAUUUGAAUCUUAAGUUACGUAGGAUAUCGUGUAUACUAUCAUCGAGAAGGACGAUGUGAUA |  |  | 15.4 | 13.6
26 | GGGUACAUCGGAGGAUAUCAUGUAAAUACAUGAGGAUCACCCAUGUCGAUGGAGACAUCGGAGAUUGAGAAGGCCGAUGUGCCG |  |  | 145 | 9.5
27 | GUGUAGAUAGGAUAUGCUUAGAGCUUACGAAAGUAGGCUCUACAUGAGGAUCACCCAUGUAGAAGGGUCUACAC | 31.3 | 19.1 |  | 
28 | GGGUAUAUCGGAGGAUAUCAUGUAAAUACAUGAGGAUCACCCAUGUCGAUGGAGACAUCGGAGAUUGAGAAGGCCGAUGUACCG |  |  | 163 | 9.34

Row | Sequence | apparent Kd [1] [nM] | apparent Kd [2] [nM] | apparent Kd [3] [nM] | apparent Kd [4] [nM]
29 | ACAAAUGGAGGAUAUACAUGAGGAUCACCCAUGUUUAUCCUACAUAUGUGAUAAUAAUGUAGAAGGCCAUAUGA | 12.3 | 12.3 |  | 
30 | GCCAUCGUACGAGGAUAUGGCACCGAAACGGUGCCAGAAGGCGUGUCAAUAGACAUGAGGAUCACCCAUGUAUUAUCGAUGGCA |  |  | 23.2 | 17.6
31 | AGCACGAAAGUGCAACGAUGUAGCAGAAGGACAUGAGGAUCACCCAUGUAAGCAGUAUCUGCAAUGUAGGAUAUGCUACAUCGA | 13.6 | 119 |  | 
32 | CUGAUGUUAGGAUAUCAGGCUGCGCGCGAAGGCGGACGGCAUGAGAAGGAACAUGAGGAUCACCCAUGUGACGA | 32.6 | 103 |  | 
33 | AGUUGUAAUACAGGAUAUAUAUUAUUUUUAUUUAUAGAAGGGUAAUCACAUGAGGAUCACCCAUGUAUAUACGAGGAAGAAGAG |  |  | 291 | 329
34 | GGAUUACAUGAGGAUCACCCAUGUGAGGAUAUCGAUGUCCUCAGUGGAGUGCGGGACUCGAGAAGGCACUUGGA | 172 | 169 |  | 
35 | GGGUACAUCGGAGGAUAUCAUGUAAAUACAUGAGGAUCACCCAUGUCGAUGCAGACAUCGGAGAUUGAGAAGGCCGAUGUACCG |  |  | 974 | 78.4
36 | AUGUACCUAGGAUAUACAUGAGGAUCACCCAUGUCACAAAUAAAACACAGGUAUCCUGGUAGAAGGAGGAACAA | 25 | 105 |  | 
37 | GCACGAGACUAAGGAUAUGGAGUGUCUACAUUAAACAUGAGGAUCACCCAUGUAGAGAGUACGAUUCAGAAGGUAGAGACGUGC |  |  | 48.6 | 22.1
38 | UAUUUAUAAUAUUUUAACAUGAGGAUCACCCAUGUCGCUAGACAGGAUAUAUUUUAUUUUUUUAAGUAGAAGGGUCAUAGAUUU |  |  | 75.1 | 96.9
39 | GGGUACAUCGGAGGAUAUCAUGUAAAUACAUGAGGAUCACCCAUGUCGAUGGAGACAUCGGAGAUUGAGAAGGCCGAUGUAUCG |  |  | 157 | 9.09
40 | AAAACAUGAGGAUCACCCAUGUAAAGAACGGUUAAUAAAUGUGAGGAUAUACUAAAAUUUUCGUAGUAGAAGGCACUGGGUACA |  |  | 22.2 | 24.8
41 | ACCCGCAGCCGUCAGGAUAUGUUCGCGUCAACAUGAGGAUCACCCAUGUGUGACAAGAAGUACACGCAGAAGGGAUCAAUGCGGG |  |  | 16.4 | 18.3
42 | AAUUACAGAUGAGGAUAUUGACAUGAGGAUCACCCAUGUAUUUGGGAAUGUUUACUGAAUUCUUACGAGAAGGUAUACGUACUU | 122 | 94.3 |  | 
43 | CUUAGACAUGAGGAUCACCCAUGUGAGGAUAUGAUGCGAUCGUCGAAAGACGAUAGCAUCAGAAGGUACAAAUG | 86 | 67 |  | 
44 | GGCUCAUUGACAUUAAUGUGCAGACAGGAUAUCCACGGCGGUUCCUACAUGAGGAUCACCCAUGUGGAGAAGGGUCGCUAAUGG | 14.4 | 33 |  | 
45 | AUCAUGUGAGGAUAUAAAAUGAAUAUAAAUUAUUAUCUUGAUUAGAAGGCACAUGAGGAUCACCCAUGUCUGAA | 32.5 | 39.2 |  | 
46 | UCCACUGCUGAGAAGGGAUACGUUUGGGUCGCAUCAGGAUAUCGAUACAGUGCAGCAUGAGGACAUGAGGAUCACCCAUGUGUG |  |  | 140 | 29.5
47 | CCAUGCGGAUGAGGAUAUUCAUCUAUGAGGAUAGAAGAAGGCAUACAUGAGGAUCACCCAUGUAUACGCAUGAGGAUCCCUUAC | 24 | 26 |  | 
48 | GUCAGCUCGUGAGGAUAUACAUAAUCCUAAGAUCACAUGAGGAUCACCCAUGUAGAAGGCACGAGCUGAUAAGCACGAAAGUGC | 8.89 | 50.2 |  | 
49 | UUAAAUCAUGUAGGAUAUGCAUGGCGAAGCUACGCAGAAGGACAUGAGGAUCACCCAUGUUCUAGCGUCUGAGUUCAGAUGCAA | 20.9 | 41.7 |  | 
50 | GUAUCAUACCAAGGAUAUUUAGGACUUGGAUAGACAUGAGGAUCACCCAUGUGGCGUUAGUCACGGGAGAAGGUGGUAUGAUAC |  |  | 103 | 20.7
51 | CAAAGGUGAGGAUAUGCAUAACUAUGACGAAAGUCAUAAACACAUGAGGAUCACCCAUGUAGAAGGCGCCACAA | 63.6 | 47.8 |  | 
52 | CUUUUGUGAGGAUAUCAGUAGUAAAUAAAUAAAAUUACUUCUGAGAAGGCACAUGAGGAUCACCCAUGUUCCUC | 34.1 | 251 |  | 
53 | AGCACGAAAGUGCAACGAUGUACGAGAAGGACAUGAGGAUCACCCAUGUAGGAGUAACUCCAAAUGUAGGAUAUCGUACAUCGA | 568 | 79 |  | 
54 | AGUGACGACACAGGAUAUGCUGGACUUUGUCCAGCAGAAGGGUGUUAACAUGAGGAUCACCCAUGUAUCGUCACCAAAUUUAAU |  |  | 628 | 34.1
55 | GGAUCUUGGGUCAGGAUAUGCUGACAGCCAUGUCAGCAGAAGGGACAUGAGGAUCACCCAUGUGCUCGGUUUUG | 10.3 | 18.1 |  | 
